Measurements reported in ChEMBL document CHEMBL5653622 (Oncotarget, 2016).
The source made the active and inactive calls. No cut-off for these calls is given here.

Legend:
[1] = biological target: Ribosomal protein S6 kinase alpha-3 (Homo sapiens, UniProt P51812); assay: Inhibition of human RSK2 at 10 uM in presence of ATP by radiometric kinase assay relative to control
[2] = biological target: Insulin receptor (Homo sapiens) (UniProt P06213); assay: Inhibition of human IR assessed as remaining activity at 10 uM in presence of ATP by radiometric kinase assay relative to control
[3] = biological target: Dual specificity tyrosine-phosphorylation-regulated kinase 2 (Homo sapiens) (UniProt Q92630); assay: Inhibition of human DYRK2 assessed as remaining activity at 10 uM in presence of ATP by radiometric kinase assay relative to control
[4] = biological target: Serine/threonine-protein kinase PLK1 (Homo sapiens) (UniProt P53350); assay: Inhibition of human PLK1 assessed as remaining activity at 10 uM in presence of ATP by radiometric kinase assay relative to control
SW-620 = assay: Induction of apoptosis in human SW620 cells assessed as increased in cleaved PARP in presence of gemcitabine by Western blotting analysis; format: functional, cell-based
[5] = Cmax in BALB/C mouse spleen at 10 mg/kg, iv by LC/MS-MS analysis; format: ADME, organism-based
Procedure, shortened: (§1)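 Female BALB/c mice received a single 10mg/kg bolus i.v. or p.o. Plasma (and spleen homogenate) extracted with methanol containing internal standards. Concentrations were measured by LC/MS-MS and PK parameters calculated with modelling software.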

[6] = biological target: Mitogen-activated protein kinase 3 (Homo sapiens) (UniProt P27361); assay: Inhibition of human ERK1 assessed as remaining activity at 10 uM in presence of ATP by radiometric kinase assay relative to control
[7] = biological target: Mitogen-activated protein kinase 15 (Homo sapiens, UniProt Q8TD08); assay: Inhibition of human ERK8 in presence of ATP by radiometric kinase assay
[8] = biological target: Serine/threonine-protein kinase TBK1 (Homo sapiens) (UniProt Q9UHD2); assay: Inhibition of human TBK1 assessed as remaining activity at 10 uM in presence of ATP by radiometric kinase assay relative to control
[9] = biological target: Tyrosine-protein kinase Lck (Homo sapiens) (UniProt P06239); assay: Inhibition of human Lck assessed as remaining activity at 10 uM in presence of ATP by radiometric kinase assay relative to control
[10] = biological target: MAP kinase-activated protein kinase 2 (Homo sapiens) (UniProt P49137); assay: Inhibition of human MAPKAP-K2 assessed as remaining activity at 10 uM in presence of ATP by radiometric kinase assay relative to control
[11] = biological target: Mitogen-activated protein kinase kinase kinase 9 (Homo sapiens) (UniProt P80192); assay: Inhibition of human MLK1 assessed as remaining activity at 10 uM in presence of ATP by radiometric kinase assay relative to control
[12] = biological target: cAMP-dependent protein kinase (PKA) (Homo sapiens) (UniProt P22694+P17612+P22612); assay: Inhibition of human PKA assessed as remaining activity at 10 uM in presence of ATP by radiometric kinase assay relative to control; format: protein assay
[13] = biological target: Aurora kinase B (Homo sapiens) (UniProt Q96GD4); assay: Inhibition of human AuroraB assessed as remaining activity at 10 uM in presence of ATP by radiometric kinase assay relative to control
[14] = biological target: Casein kinase I (Homo sapiens) (UniProt Q9HCP0+P78368+P48730+P49674+P48729); assay: Inhibition of human CK1 assessed as remaining activity at 10 uM in presence of ATP by radiometric kinase assay relative to control; format: protein assay
[15] = biological target: Serine/threonine-protein kinase PAK 5 (Homo sapiens) (UniProt Q9P286); assay: Inhibition of human PAK5 assessed as remaining activity at 10 uM in presence of ATP by radiometric kinase assay relative to control
[16] = Toxicity in Emu-Myc driven transgenic mouse transplant model of B-cell lymphoma assessed as reduction in weight of the inguinal lymph nodes at 150 mg/kg, po administered for 9 days; format: organism-based; settings: in vivo, 216 h, time 9 day
[17] = biological target: Tyrosine-protein kinase JAK2 (Homo sapiens) (UniProt O60674); assay: Inhibition of human JAK2 assessed as remaining activity at 10 uM in presence of ATP by radiometric kinase assay relative to control
[18] = biological target: Dual specificity protein kinase CLK2 (Homo sapiens, UniProt P49760); assay: Inhibition of human CLK2 at 10 uM in presence of ATP by radiometric kinase assay relative to control
HT-29 = assay: Induction of apoptosis in human HT-29 cells assessed as phosphorylation of H2AX on S139 in presence of gemcitabine by Western blotting analysis; format: functional, cell-based
Mus musculus = assay: In vivo inhibition of CHK1 in CRTac:Ncr-Fox1 athymic mouse xenografted with human Calu-6 cells assessed as enhanced phosphorylation CHK1 at […] on 150 mg/kg, po in presence of gemcitabine and carboplatin by Western blotting analysis; format: functional, organism-based
Procedure, shortened: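 Female CRTac:Ncr-Fox1(nu) athymic mice carried s.c. Calu6 xenografts. Tumors were taken 6h after the last inhibitor dose, lysed in CHAPS buffer, and immunoblotted with GAPDH as loading control.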

[19] = biological target: Inhibitor of nuclear factor kappa-B kinase subunit beta (Homo sapiens) (UniProt O14920); assay: Inhibition of human IKKb assessed as remaining activity at 10 uM in presence of ATP by radiometric kinase assay relative to control
[20] = biological target: Aurora kinase A (Homo sapiens) (UniProt O14965); assay: Inhibition of human AuroraA assessed as remaining activity at 10 uM in presence of ATP by radiometric kinase assay relative to control
[21] = biological target: MAP kinase-interacting serine/threonine-protein kinase 1 (Homo sapiens) (UniProt Q9BUB5); assay: Inhibition of human MNK1 assessed as remaining activity at 10 uM in presence of ATP by radiometric kinase assay relative to control
[22] = biological target: Protein kinase C alpha type (Homo sapiens) (UniProt P17252); assay: Inhibition of human PKCa assessed as remaining activity at 10 uM in presence of ATP by radiometric kinase assay relative to control
[23] = Toxicity in Emu-Myc driven transgenic mouse transplant model of B-cell lymphoma assessed as change in water consumption at 150 mg/kg, po administered for 9 days; format: organism-based; settings: in vivo, 216 h, time 9 day
[24] = Cmax in BALB/C mouse plasma at 10 mg/kg, iv by LC/MS-MS analysis; format: ADME, organism-based; procedure, shortened: as §1
[25] = biological target: Dual specificity testis-specific protein kinase 1 (Homo sapiens) (UniProt Q15569); assay: Inhibition of human TESK1 assessed as remaining activity at 10 uM in presence of ATP by radiometric kinase assay relative to control
[26] = biological target: MAP/microtubule affinity-regulating kinase 3 (Homo sapiens, UniProt P27448); assay: Inhibition of human MARK3 by FRET based Z-LYTE kinase assay
[27] = biological target: Ephrin type-B receptor 2 (Homo sapiens) (UniProt P29323); assay: Inhibition of human EPH-B2 assessed as remaining activity at 10 uM in presence of ATP by radiometric kinase assay relative to control
Chain of Ephrin type-B receptor 2 (Homo sapiens) (P29323 whole entry): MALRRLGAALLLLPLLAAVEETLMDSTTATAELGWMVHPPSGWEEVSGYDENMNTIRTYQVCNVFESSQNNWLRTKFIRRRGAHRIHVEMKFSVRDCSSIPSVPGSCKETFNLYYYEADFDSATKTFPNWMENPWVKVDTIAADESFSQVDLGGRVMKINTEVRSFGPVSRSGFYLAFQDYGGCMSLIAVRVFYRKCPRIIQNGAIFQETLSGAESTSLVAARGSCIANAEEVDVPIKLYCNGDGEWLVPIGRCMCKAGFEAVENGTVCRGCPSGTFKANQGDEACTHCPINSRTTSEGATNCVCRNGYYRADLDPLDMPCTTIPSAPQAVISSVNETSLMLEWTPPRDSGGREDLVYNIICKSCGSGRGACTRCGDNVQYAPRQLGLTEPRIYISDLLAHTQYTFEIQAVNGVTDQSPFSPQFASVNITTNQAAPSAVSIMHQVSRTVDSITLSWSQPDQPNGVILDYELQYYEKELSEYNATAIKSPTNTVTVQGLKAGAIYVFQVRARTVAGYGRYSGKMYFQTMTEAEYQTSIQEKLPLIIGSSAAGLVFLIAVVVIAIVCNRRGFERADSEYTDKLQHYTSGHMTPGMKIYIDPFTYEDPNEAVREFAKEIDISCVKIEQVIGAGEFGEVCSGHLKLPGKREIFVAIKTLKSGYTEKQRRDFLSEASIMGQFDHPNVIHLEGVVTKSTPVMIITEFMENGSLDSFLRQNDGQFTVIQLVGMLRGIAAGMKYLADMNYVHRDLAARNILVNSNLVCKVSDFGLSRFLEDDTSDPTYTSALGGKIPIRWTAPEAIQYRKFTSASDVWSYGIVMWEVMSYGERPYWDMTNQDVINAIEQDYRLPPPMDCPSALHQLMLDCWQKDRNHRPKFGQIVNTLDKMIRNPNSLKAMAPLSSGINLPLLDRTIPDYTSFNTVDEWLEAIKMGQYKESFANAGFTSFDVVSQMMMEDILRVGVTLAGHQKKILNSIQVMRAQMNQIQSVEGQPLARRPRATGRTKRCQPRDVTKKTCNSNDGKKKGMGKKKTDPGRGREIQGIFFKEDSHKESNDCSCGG

Chain of Insulin receptor (Homo sapiens) (P06213 28-758 limits assumed): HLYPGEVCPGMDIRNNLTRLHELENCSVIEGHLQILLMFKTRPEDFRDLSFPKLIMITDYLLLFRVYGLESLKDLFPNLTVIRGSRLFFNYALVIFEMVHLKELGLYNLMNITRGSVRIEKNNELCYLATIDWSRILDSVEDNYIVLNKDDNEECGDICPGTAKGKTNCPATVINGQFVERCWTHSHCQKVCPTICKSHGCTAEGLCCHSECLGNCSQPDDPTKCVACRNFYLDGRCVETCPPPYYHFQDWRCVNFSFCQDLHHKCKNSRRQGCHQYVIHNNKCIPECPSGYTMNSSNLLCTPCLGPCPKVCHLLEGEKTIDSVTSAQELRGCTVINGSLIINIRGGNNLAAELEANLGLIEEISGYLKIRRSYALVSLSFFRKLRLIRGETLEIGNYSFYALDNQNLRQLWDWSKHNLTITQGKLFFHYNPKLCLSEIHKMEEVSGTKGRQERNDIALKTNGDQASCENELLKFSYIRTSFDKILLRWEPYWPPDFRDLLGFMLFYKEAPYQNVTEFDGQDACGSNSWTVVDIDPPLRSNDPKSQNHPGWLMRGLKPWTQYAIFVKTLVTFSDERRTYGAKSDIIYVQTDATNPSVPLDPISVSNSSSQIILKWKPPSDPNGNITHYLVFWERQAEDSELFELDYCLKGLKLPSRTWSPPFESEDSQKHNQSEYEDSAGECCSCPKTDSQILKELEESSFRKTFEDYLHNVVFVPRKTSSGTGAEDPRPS
Chain of Insulin receptor (Homo sapiens) (P06213 763-1382 limits assumed): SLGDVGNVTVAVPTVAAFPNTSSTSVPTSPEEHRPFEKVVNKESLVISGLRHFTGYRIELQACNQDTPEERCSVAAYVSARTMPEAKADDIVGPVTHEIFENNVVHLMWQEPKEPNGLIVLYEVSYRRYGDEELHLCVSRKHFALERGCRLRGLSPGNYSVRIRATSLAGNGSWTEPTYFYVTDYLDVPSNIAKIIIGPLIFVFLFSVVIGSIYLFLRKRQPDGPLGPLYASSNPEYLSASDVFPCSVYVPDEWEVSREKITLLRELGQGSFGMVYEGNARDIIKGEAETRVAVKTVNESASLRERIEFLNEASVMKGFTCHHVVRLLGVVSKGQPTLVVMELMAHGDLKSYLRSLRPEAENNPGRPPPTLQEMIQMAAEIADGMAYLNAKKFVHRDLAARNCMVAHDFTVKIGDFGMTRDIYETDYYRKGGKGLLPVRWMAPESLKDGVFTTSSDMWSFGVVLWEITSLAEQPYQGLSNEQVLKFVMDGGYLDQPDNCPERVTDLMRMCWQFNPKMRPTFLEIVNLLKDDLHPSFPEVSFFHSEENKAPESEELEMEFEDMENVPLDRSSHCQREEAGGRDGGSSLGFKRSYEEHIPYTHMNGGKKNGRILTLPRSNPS
Chain of Dual specificity tyrosine-phosphorylation-regulated kinase 2 (Homo sapiens) (Q92630 whole entry): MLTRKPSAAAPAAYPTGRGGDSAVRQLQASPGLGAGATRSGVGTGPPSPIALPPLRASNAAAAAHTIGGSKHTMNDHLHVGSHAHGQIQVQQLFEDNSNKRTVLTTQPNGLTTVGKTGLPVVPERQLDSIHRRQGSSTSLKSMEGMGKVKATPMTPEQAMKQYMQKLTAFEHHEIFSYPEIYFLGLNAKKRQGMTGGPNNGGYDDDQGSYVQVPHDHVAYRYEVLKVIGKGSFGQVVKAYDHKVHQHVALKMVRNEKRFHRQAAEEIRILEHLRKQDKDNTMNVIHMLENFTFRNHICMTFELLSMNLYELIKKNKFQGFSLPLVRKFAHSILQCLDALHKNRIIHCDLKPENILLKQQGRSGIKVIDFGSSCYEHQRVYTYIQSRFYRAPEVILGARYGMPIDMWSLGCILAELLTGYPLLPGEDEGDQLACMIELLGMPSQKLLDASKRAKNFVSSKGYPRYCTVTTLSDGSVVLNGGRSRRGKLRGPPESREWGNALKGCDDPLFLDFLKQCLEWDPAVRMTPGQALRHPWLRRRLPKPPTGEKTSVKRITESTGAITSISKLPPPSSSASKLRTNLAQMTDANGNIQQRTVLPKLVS
Chain of Serine/threonine-protein kinase PAK 5 (Homo sapiens) (Q9P286 whole entry, looked up): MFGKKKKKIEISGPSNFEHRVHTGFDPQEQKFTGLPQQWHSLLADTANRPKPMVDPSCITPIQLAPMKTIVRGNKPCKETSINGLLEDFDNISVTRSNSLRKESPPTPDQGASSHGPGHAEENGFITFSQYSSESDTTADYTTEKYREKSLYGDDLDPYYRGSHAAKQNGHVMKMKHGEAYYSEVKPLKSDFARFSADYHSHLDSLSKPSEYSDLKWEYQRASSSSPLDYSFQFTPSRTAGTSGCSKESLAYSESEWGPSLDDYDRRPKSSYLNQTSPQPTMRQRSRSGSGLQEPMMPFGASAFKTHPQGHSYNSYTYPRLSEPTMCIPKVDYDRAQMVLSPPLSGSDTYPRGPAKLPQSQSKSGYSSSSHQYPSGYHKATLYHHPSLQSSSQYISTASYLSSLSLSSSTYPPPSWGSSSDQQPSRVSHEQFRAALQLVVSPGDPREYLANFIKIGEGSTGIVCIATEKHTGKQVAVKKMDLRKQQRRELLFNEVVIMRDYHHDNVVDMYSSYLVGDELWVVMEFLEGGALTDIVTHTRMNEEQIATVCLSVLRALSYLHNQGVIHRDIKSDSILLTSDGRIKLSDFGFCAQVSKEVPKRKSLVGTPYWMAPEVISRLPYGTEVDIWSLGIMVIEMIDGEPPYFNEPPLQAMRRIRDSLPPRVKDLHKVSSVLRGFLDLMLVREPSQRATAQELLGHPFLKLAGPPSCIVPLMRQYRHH
Chain of Serine/threonine-protein kinase PLK1 (Homo sapiens) (P53350 whole entry): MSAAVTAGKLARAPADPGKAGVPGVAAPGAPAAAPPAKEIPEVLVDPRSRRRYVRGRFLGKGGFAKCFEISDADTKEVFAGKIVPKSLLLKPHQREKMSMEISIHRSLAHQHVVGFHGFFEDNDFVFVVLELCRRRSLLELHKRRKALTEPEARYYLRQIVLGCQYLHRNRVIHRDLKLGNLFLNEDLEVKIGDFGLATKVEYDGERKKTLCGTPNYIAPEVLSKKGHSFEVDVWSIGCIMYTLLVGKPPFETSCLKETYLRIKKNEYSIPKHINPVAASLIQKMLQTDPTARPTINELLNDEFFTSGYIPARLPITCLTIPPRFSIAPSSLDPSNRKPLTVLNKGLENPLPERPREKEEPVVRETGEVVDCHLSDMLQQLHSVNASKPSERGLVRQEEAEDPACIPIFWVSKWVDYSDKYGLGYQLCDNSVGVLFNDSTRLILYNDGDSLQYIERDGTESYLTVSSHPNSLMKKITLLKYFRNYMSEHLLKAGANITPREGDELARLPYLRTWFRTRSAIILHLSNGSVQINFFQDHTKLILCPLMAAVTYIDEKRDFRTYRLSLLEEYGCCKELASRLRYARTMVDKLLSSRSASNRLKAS
Chain of Aurora kinase A (Homo sapiens) (O14965 whole entry): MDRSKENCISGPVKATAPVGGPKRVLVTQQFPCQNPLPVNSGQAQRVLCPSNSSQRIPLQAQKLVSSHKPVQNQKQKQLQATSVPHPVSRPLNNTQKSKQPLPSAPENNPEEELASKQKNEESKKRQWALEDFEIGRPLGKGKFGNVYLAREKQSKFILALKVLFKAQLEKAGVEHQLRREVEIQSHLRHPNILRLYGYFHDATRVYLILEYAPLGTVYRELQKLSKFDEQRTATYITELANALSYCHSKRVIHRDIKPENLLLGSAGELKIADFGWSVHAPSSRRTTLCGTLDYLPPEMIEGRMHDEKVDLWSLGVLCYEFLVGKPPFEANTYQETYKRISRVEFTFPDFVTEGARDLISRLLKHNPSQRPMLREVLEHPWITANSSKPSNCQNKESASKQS

For `N#Cc1cnc(Nc2cc(NC[C@H]3CNCCO3)c(C(F)(F)F)cn2)cn1` [SRA-737], the inhibition [1] was 81%, the Activity [2] was 102% and the Activity [3] was 61%. For the same molecule, the Activity [4] was 103%, the Activity (SW-620) was “Active” and the Cmax [5] was 44.7 µM. The Activity [6] was 75%, the IC50 [7] was 130 nM and the Activity [8] was 71%. For the same molecule, the Activity [9] was 78%, the Activity [10] was 94% and the Activity [11] was 75%. The Activity [12] was 93%, the Activity [13] was 26% and the Activity [14] was 85%. The Activity [15] was 70%, the Activity [16] was “Toxic” and the Activity [17] was 37%. For the same molecule, the inhibition [18] was 94%, the Activity (HT-29) was “Active” and the Activity (Mus musculus) was “Active”. For the same molecule, the Activity [19] was 91%, the Activity [20] was 75% and the Activity [21] was 62%. For the same molecule, the Activity [22] was 82%, the Activity [23] was “Non-Toxic” and the Cmax [24] was 4 µM. For the same molecule, the Activity [25] was 101%, the IC50 [26] was 698 nM and the Activity [27] was 102%.
